Measured values published in ChEMBL document CHEMBL6177935, “Design and synthesis of novel multi-target tetrabromophthalimides as CBS and Topo-II inhibitors and DNA intercalators” (RSC Med Chem, 2024).
Calls of active or inactive are those of the source. The calls are words filed in the database; no cut-off is given here.

Experiments:
DNA topoisomerase 2-beta [1] = molecular target: T1, DNA topoisomerase 2-beta (Homo sapiens, UniProt Q02880); test: Inhibition of human topoisomerase IIB-mediated DNA fragmentation
T1 sequence (Q02880 whole entry, the tested form may be a part): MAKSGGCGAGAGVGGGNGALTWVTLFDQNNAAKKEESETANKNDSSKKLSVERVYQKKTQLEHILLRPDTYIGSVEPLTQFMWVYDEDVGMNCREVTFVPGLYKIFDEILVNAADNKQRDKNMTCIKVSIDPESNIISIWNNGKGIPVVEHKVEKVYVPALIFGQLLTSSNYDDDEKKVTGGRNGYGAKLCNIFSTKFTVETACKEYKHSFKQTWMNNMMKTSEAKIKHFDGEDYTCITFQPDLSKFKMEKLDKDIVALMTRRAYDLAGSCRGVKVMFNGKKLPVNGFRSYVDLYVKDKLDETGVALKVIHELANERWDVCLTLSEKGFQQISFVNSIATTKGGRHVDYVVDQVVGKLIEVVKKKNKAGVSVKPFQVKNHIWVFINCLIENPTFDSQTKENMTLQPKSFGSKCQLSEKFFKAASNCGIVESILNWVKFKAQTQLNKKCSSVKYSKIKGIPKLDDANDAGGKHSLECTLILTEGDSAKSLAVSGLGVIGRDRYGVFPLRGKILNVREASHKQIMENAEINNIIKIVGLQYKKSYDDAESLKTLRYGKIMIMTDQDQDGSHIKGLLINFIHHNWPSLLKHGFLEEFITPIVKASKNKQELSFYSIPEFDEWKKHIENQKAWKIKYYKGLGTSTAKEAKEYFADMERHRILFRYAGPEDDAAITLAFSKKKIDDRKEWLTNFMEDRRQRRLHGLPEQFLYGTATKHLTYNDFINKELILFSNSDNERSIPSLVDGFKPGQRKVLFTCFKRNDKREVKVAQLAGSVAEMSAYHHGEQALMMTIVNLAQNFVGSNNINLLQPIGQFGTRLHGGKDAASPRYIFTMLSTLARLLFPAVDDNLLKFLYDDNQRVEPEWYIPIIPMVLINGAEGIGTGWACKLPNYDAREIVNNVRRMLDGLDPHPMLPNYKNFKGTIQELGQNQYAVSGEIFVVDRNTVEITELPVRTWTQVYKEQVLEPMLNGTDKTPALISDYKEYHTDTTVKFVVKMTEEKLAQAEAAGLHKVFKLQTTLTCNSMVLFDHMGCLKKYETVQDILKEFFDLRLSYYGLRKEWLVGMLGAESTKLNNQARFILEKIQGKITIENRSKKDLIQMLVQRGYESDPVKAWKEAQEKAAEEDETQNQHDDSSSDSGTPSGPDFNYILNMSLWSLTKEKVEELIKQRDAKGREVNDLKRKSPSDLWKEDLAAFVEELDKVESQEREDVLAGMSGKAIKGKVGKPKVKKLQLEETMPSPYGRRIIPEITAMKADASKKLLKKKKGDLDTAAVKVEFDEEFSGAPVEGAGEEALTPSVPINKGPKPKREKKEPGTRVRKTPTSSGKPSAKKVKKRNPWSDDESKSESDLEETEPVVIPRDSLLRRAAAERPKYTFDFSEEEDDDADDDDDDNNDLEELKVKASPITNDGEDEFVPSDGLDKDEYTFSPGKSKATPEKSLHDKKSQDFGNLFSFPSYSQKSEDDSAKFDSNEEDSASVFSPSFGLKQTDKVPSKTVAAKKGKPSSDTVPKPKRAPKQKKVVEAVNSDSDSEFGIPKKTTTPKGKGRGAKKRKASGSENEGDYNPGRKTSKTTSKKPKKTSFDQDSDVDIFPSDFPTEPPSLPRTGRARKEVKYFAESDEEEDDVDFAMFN

DNA topoisomerase 2-beta [2] = molecular target: T1, DNA topoisomerase 2-beta; test: Inhibition of human topoisomerase IIB by sandwich ELISA
[3] = (§1) Growth inhibition of human HNO 97 cells at 100 ug/ml measured after 48 hrs by SRB assay relative to control; assay type: functional, HNO 97 cell line; conditions: HNO 97, 48 h, pooled result: one value given for 15 cell lines, strains, targets or settings, read-out: GI
Procedure, shortened: (§2)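 SRB screen on fifteen human cancer lines. Cells seeded at 3×10^3 per well and left 24 h to attach. A single concentration of 100 µg/mL was tested in triplicate wells for 48 h, with 1% v/v DMSO as vehicle control. Cells fixed in 20% TCA, stained with 0.4% SRB and read at 570 nm. Survival fraction = OD treated/OD control.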

Tubulin (Homo sapiens) = Tubulin (Homo sapiens) (UniProt P68371+Q9H4B7+P0DPH7+P68366+Q13509+Q71U36+P04350+Q3ZCM7+P07437+P68363+Q9BQE3+Q6PEY2+Q13885+Q9BVA1+Q9BUF5); test: Inhibition of [3H]-colchicine binding to biotinylated-tubulin (unknown origin) measured after 45 mins by scintillation counting analysis; assay type: protein-complex assay
Procedure, shortened: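 Scintillation proximity assay run at 37 °C. Incubated 45 min at 37 °C, then the plate was read and percent inhibition calculated from raw counts.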

HCT-116 = test: Growth inhibition of human HCT-116 cells at 100 ug/ml measured after 48 hrs by SRB assay relative to control; assay type: functional; conditions: dose 100.0 µg/ml, pooled result: one value given for 15 cell lines, strains, targets or settings; procedure, shortened: as §2
PC-3 = test: Growth inhibition of human PC-3 cells at 100 ug/ml measured after 48 hrs by SRB assay relative to control; assay type: functional; conditions: dose 100.0 µg/ml, pooled result: one value given for 15 cell lines, strains, targets or settings; procedure, shortened: as §2
FaDu = test: Growth inhibition of human FaDu cells at 100 ug/ml measured after 48 hrs by SRB assay relative to control; assay type: functional; conditions: dose 100.0 µg/ml, pooled result: one value given for 15 cell lines, strains, targets or settings; procedure, shortened: as §2
HeLa = test: Growth inhibition of human HeLa cells at 100 ug/ml measured after 48 hrs by SRB assay relative to control; assay type: functional; conditions: dose 100.0 µg/ml, pooled result: one value given for 15 cell lines, strains, targets or settings; procedure, shortened: as §2
MCF7 = test: Growth inhibition of human MCF7 cells at 100 ug/ml measured after 48 hrs by SRB assay relative to control; assay type: functional; conditions: dose 100.0 µg/ml, pooled result: one value given for 15 cell lines, strains, targets or settings; procedure, shortened: as §2
A-431 = test: Growth inhibition of human A-431 cells at 100 ug/ml measured after 48 hrs by SRB assay relative to control; assay type: functional; conditions: dose 100.0 µg/ml, pooled result: one value given for 15 cell lines, strains, targets or settings; procedure, shortened: as §2
HN = test: Growth inhibition of human HN cells at 100 ug/ml measured after 48 hrs by SRB assay relative to control; assay type: functional; conditions: dose 100.0 µg/ml, pooled result: one value given for 15 cell lines, strains, targets or settings; procedure, shortened: as §2
HepG2 = test: Growth inhibition of human HepG2 cells at 100 ug/ml measured after 48 hrs by SRB assay relative to control; assay type: functional; conditions: dose 100.0 µg/ml, pooled result: one value given for 15 cell lines, strains, targets or settings; procedure, shortened: as §2
Caco-2 = test: Growth inhibition of human Caco-2 cells at 100 ug/ml measured after 48 hrs by SRB assay relative to control; assay type: functional; conditions: dose 100.0 µg/ml, pooled result: one value given for 15 cell lines, strains, targets or settings; procedure, shortened: as §2
A-375 = test: Growth inhibition of human A-375 cells at 100 ug/ml measured after 48 hrs by SRB assay relative to control; assay type: functional; conditions: dose 100.0 µg/ml, pooled result: one value given for 15 cell lines, strains, targets or settings; procedure, shortened: as §2
HEp-2 = test: Growth inhibition of human HEp-2 cells at 100 ug/ml measured after 48 hrs by SRB assay relative to control; assay type: functional; conditions: dose 100.0 µg/ml, pooled result: one value given for 15 cell lines, strains, targets or settings; procedure, shortened: as §2
MDA-MB-468 = test: Growth inhibition of human MDA-MB-468 cells at 100 ug/ml measured after 48 hrs by SRB assay relative to control; assay type: functional; conditions: dose 100.0 µg/ml, pooled result: one value given for 15 cell lines, strains, targets or settings; procedure, shortened: as §2
NCI-H1299 = test: Growth inhibition of human NCI-H1299 cells at 100 ug/ml measured after 48 hrs by SRB assay relative to control; assay type: functional; conditions: dose 100.0 µg/ml, pooled result: one value given for 15 cell lines, strains, targets or settings; procedure, shortened: as §2
HNO 97 cell line = test: as §1; assay type: functional; conditions: dose 100.0 µg/ml, pooled result: one value given for 15 cell lines, strains, targets or settings; procedure, shortened: as §2
A549 = test: Growth inhibition of human A549 cells at 100 ug/ml measured after 48 hrs by SRB assay relative to control; assay type: functional; conditions: dose 100.0 µg/ml, pooled result: one value given for 15 cell lines, strains, targets or settings; procedure, shortened: as §2

| inhibition (DNA topoisomerase 2-beta [1]) | inhibition (DNA topoisomerase 2-beta [2]) | IC50 (DNA topoisomerase 2-beta [2]) | inhibition (Tubulin (Homo sapiens)) | SMILES | inhibition of growth at 100 µg/mL [3] | growth inhibition (GI) (HCT-116) | growth inhibition (GI) (PC-3) | growth inhibition (GI) (FaDu) | growth inhibition (GI) (HeLa) | growth inhibition (GI) (MCF7) | growth inhibition (GI) (A-431) | growth inhibition (GI) (HN) | growth inhibition (GI) (HepG2) | growth inhibition (GI) (Caco-2) | growth inhibition (GI) (A-375) | growth inhibition (GI) (HEp-2) | growth inhibition (GI) (MDA-MB-468) | growth inhibition (GI) (NCI-H1299) | growth inhibition (GI) (HNO 97 cell line) | growth inhibition (GI) (A549) |
| --- | --- | --- | --- | --- | --- | --- | --- | --- | --- | --- | --- | --- | --- | --- | --- | --- | --- | --- | --- | --- |
| Active | Active; Weak Inhibition Observed |  |  | O=C(O)[C@H](Cc1c[nH]c2ccccc12)N1C(=O)c2c(Br)c(Br)c(Br)c(Br)c2C1=O | 75.1% |  |  |  |  |  |  |  |  |  |  |  |  |  |  |  |
| Active |  | 12.7 µM |  | COc1cccc2c1C(=O)c1c(O)c3c(c(O)c1C2=O)C[C@@](O)(C(=O)CO)C[C@@H]3O[C@H]1C[C@H](N)[C@H](O)[C@H](C)O1 [DOXORUBICIN] | 70.2% |  |  |  |  |  |  |  |  |  |  |  |  |  |  |  |
| Active | Active |  | Active; Weak Inhibition Observed | O=C1c2c(Br)c(Br)c(Br)c(Br)c2C(=O)N1c1nnc[nH]1 |  | Active | Active | Active | Active | Active | Active | Active | Active | Active | Active | Active | Active | Active | Active | Active |
|  |  |  |  | CC(=O)N(NC(=S)NN1C(=O)c2c(Br)c(Br)c(Br)c(Br)c2C1=O)C(C)=O |  | Active | Active | Active | Active | Active | Active | Active | Active | Active | Active | Active | Active | Active | Active | Active |
|  |  |  |  | O=C1CCC(N2C(=O)c3c(Br)c(Br)c(Br)c(Br)c3C2=O)C(=O)O1 (centres undefined) |  | Active; Weak Inhibition Observed | Active; Weak Inhibition Observed | Active; Weak Inhibition Observed | Active; Weak Inhibition Observed | Active; Weak Inhibition Observed | Active; Weak Inhibition Observed | Active; Weak Inhibition Observed | Active; Weak Inhibition Observed | Active; Weak Inhibition Observed | Active; Weak Inhibition Observed | Active; Weak Inhibition Observed | Active; Weak Inhibition Observed | Active; Weak Inhibition Observed | Active; Weak Inhibition Observed | Active; Weak Inhibition Observed |
